Test results reported in ChEMBL document CHEMBL4261567, “Phenylethynyl-substituted Heterocycles Inhibit Cyclin D1 and Induce the Expression of Cyclin-dependent Kinase Inhibitor p21Wif1/Cip1 in Colorectal Cancer Cells” (Medchemcomm, 2018).
The source made the active and inactive calls. The rule behind the calls is not given here.

Legend:
[1] = system: LS174T; assay: Antiproliferative activity against human LS174T cells assessed as inhibition of cell proliferation at 10 uM after 4 days by Vi-Cell cell viability analyzer based method relative to control; type: functional; conditions: 96 h
How it was run: (§1)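 Cells (colon LS174T, HT-29, Caco2; lung epithelial BEAS-2B; fibroblast HEL 299) were kept in RPMI or DMEM with 5% or 10% FBS plus 1% penicillin/streptomycin. 3 × 10^4 cells per well were exposed to DMSO or compound. After 4 days, cell number and viability were counted on a Vi-Cell analyzer. Results are given as percent inhibition of proliferation at the stated concentration.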

[2] = system: LS174T; assay: Antiproliferative activity against human LS174T cells assessed as inhibition of cell proliferation at 1 uM after 4 days by Vi-Cell cell viability analyzer based method relative to control; type: functional; conditions: 96 h; how it was run: as §1
[3] = system: LS174T; assay: Antiproliferative activity against human LS174T cells assessed as inhibition of cell proliferation at 100 nM after 4 days by Vi-Cell cell viability analyzer based method relative to control; type: functional; conditions: 96 h; how it was run: as §1
[4] = system: LS174T; assay: Antiproliferative activity against human LS174T cells assessed as inhibition of cell proliferation at 30 nM after 4 days by Vi-Cell cell viability analyzer based method relative to control; type: functional; conditions: 96 h; how it was run: as §1
[5] = system: HT-29; assay: Antiproliferative activity against human HT-29 cells assessed as inhibition of cell proliferation at 1 uM after 4 days by Vi-Cell cell viability analyzer based method relative to control; type: functional; conditions: HT-29, 96 h; how it was run: as §1
[6] = system: Caco-2; assay: Antiproliferative activity against human Caco2 cells assessed as inhibition of cell proliferation at 1 uM after 4 days by Vi-Cell cell viability analyzer based method relative to control; type: functional; conditions: Caco-2, 96 h; how it was run: as §1
[7] = Cytotoxicity against human HEL299 cells assessed as inhibition of cell proliferation at 10 uM after 4 days by Vi-Cell cell viability analyzer based method relative to control; set-up: species or system HEL 299; how it was run: as §1
[8] = Cytotoxicity against human HEL299 cells assessed as inhibition of cell proliferation at 1 uM after 4 days by Vi-Cell cell viability analyzer based method relative to control; set-up: species or system HEL 299; how it was run: as §1
[9] = Cytotoxicity against human BEAS2B cells assessed as inhibition of cell proliferation at 10 uM after 4 days by Vi-Cell cell viability analyzer based method relative to control; set-up: species or system BEAS-2B; how it was run: as §1
[10] = Cytotoxicity against human BEAS2B cells assessed as inhibition of cell proliferation at 1 uM after 4 days by Vi-Cell cell viability analyzer based method relative to control; set-up: species or system BEAS-2B; how it was run: as §1
[11] = target: G1/S-specific cyclin-D1 (Homo sapiens) (UniProt P24385); assay: Inhibition of cyclin D1 in human LS174T cells assessed as reduction in protein level at 300 nM by Western blot analysis; type: cell-based
G1/S-specific cyclin-D1 (Homo sapiens), sequence (P24385 whole entry): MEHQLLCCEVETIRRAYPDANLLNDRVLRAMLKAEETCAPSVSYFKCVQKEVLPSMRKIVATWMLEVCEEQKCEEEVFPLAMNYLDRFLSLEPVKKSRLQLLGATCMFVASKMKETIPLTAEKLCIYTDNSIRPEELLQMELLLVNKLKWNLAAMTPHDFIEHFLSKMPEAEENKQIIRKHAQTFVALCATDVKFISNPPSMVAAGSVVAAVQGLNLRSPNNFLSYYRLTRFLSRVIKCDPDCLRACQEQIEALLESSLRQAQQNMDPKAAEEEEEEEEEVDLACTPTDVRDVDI
How it was run: (§2)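 LS174T cells were treated at 300 nM. Lysates were western blotted with antibodies to cyclin D1 and p21Wif1/Cip1, using β-tubulin as the loading control.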

[12] = target: G1/S-specific cyclin-D1 (Homo sapiens) (UniProt P24385); assay: Inhibition of cyclin D1 in human LS174T cells assessed as induction of p21 waf1/cip1 expression at 300 nM by Western blot analysis; type: cell-based; how it was run: as §2
[13] = system: LS174T; assay: Antiproliferative activity against human LS174T cells assessed as inhibition of cell proliferation after 4 days by Vi-Cell cell viability analyzer based method; type: functional; conditions: 96 h
How it was run: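 LS174T cells in RPMI or DMEM with 5% or 10% FBS plus 1% penicillin/streptomycin were seeded at 3 × 10^4 cells per well. They were treated with DMSO or a range of compound concentrations, and cell number and viability were counted on a Vi-Cell analyzer after 4 days. IC50 was fitted from the dose-response curve.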

SMILES	inhibition at 10 µM [1] [%]	inhibition at 1 µM [2] [%]	inhibition at 0.1 µM [3] [%]	further results
CN(C)c1ccc(C#Cc2c(F)cccc2F)cn1	83.6	77.9	0	–
Nc1ncc(C#Cc2c(F)cccc2F)c2ccccc12	93.1	86.2	35.5	–
Fc1cccc(F)c1C#Cc1ccc2ncccc2c1	80.1	11	–	–
Fc1cccc(F)c1C#Cc1ccc2[nH]ncc2c1	82.9	17.6	–	–
Fc1cccc(F)c1C#Cc1cnc2ccccc2c1	90.4	41.7	0	–
Fc1cccc(F)c1C#Cc1cnc(Cl)c2ccccc12	94	48.1	0.8	–
Fc1cccc(F)c1C#Cc1cccc2ncccc12	94.7	43.1	–	–
CN(C)c1ccc2cc(C#Cc3c(F)cccc3F)ccc2n1	38.7	2	–	–
Fc1cccc(F)c1C#Cc1ccc(-n2cccc2)nc1	95.3	80.5	0	–
CN1CCN(c2ccc(C#Cc3c(F)cccc3F)cc2)CC1	99.6	19.9	–	–
Cn1ncc2ccc(C#Cc3c(F)cccc3F)cc21	98.1	85.9	0	–
Fc1cccc(F)c1C#Cc1cnc2[nH]ccc2c1	77.9	17.3	–	–
Fc1cccc(F)c1C#Cc1ccc2cnccc2c1	82.4	11.6	–	–
Fc1cccc(F)c1C#Cc1ccc2cncnc2c1	96.3	33.8	–	–
Fc1cccc(F)c1C#Cc1ccc2[nH]ccc2c1	91.5	52.9	–	–
CN(C)c1ccc(C#Cc2c(F)cccc2F)nc1	85.2	68.9	15.1	–
CNc1ncc(C#Cc2c(F)cccc2F)c2ccccc12	98.9	99.8	99.5	inhibition at 0.03 µM [4]: 94.5%; inhibition at 1 µM [5]: 76.8%; inhibition at 1 µM [6]: 58.3%; inhibition at 96 h, 10 µM [7]: 9.5%; inhibition at 96 h, 1 µM [8]: 6.3%; inhibition at 96 h, 10 µM [9]: 19.2%; inhibition at 96 h, 1 µM [10]: 5.8%; inhibition [11]: Active; inhibition [12]: Active; IC50 [13]: 4.2 nM
Fc1cccc(F)c1C#Cc1cccc2[nH]ncc12	96.2	19.8	–	–
Cn1ncc2cc(C#Cc3c(F)cccc3F)ccc21	94.6	58.4	0	–
CN1CCN(c2ncc(C#Cc3c(F)cccc3F)c3ccccc23)CC1	100	23.2	–	–
Nc1ccc2ncc(C#Cc3c(F)cccc3F)cc2c1	9.2	–	–	–
Fc1cccc(F)c1C#Cc1ccc2ccccc2n1	93.8	67.3	6.1	–
Fc1cccc(F)c1C#Cc1cnc2ccccc2c1Cl	80.4	51.5	0	–
Fc1cccc(F)c1C#Cc1cccc2cnccc12	93.6	64.2	–	–

SMILES	inhibition at 10 µM [1] [%]	inhibition at 1 µM [2] [%]	inhibition at 0.1 µM [3] [%]	further results
Cc1ccc(C)n1-c1ccc(C#Cc2c(F)cccc2F)cc1	78.8	20.9	–	–
Fc1cccc(F)c1C#Cc1ccc2nc(Cl)ccc2c1	63.3	21.2	–	–
Fc1cccc(F)c1C#Cc1ccnc2cc(Cl)ccc12	74.3	36	–	–
Fc1cccc(F)c1C#Cc1ccc2nccc(Cl)c2c1	89.7	43.8	–	–
Fc1cccc(F)c1C#Cc1cccc2cccnc12	92.7	47.6	–	–
Fc1cccc(F)c1C#Cc1cnc2c(F)cccc2c1	89.1	63.6	8.8	–
Nc1ccnc2cc(C#Cc3c(F)cccc3F)ccc12	97.7	23.6	–	–
Nc1ccnc2ccc(C#Cc3c(F)cccc3F)cc12	93.9	66.2	0	–
Fc1ccc2ccnc(C#Cc3c(F)cccc3F)c2c1	96.2	71.1	0	–
Fc1ccc2cc(C#Cc3c(F)cccc3F)cnc2c1	95.1	69.4	14.8	–
Fc1cccc(F)c1C#Cc1ccc2c(Cl)ccnc2c1	70.8	23.1	–	–
CN(C)c1ncc(C#Cc2c(F)cccc2F)c2ncccc12	85.2	87.9	59.5	–
Fc1cccc(F)c1C#Cc1cncc2ccccc12	87.9	16.5	–	–
CN(C)c1cnc(C#Cc2c(F)cccc2F)cn1	91.6	22.9	–	–
O=C1CCCCN1c1ccc(C#Cc2c(F)cccc2F)cc1	68.1	6.4	–	–
Fc1cccc(F)c1C#Cc1ccnc2ccccc12	59	15.4	–	–
Fc1cccc(F)c1C#Cc1ccc2cccnc2c1	99.4	90.7	2.9	–
Fc1cccc(F)c1C#Cc1ccc2cn[nH]c2c1	97	81.5	–	–
Fc1cccc(F)c1C#Cc1nccc2ccccc12	96.7	35.4	–	–
Fc1cccc(F)c1C#Cc1cc2ccccc2nc1Cl	85.1	28.4	–	–
Fc1cccc(F)c1C#Cc1ccc(N2CCOCC2)cc1	32.1	13	–	–
Fc1cccc(F)c1C#Cc1ccc(-n2cccc2)cc1	96.7	77.5	11	–
CN(C)c1ccc(C#Cc2c(F)cccc2F)cc1	–	–	–	inhibition [11]: Active; inhibition [12]: Active; IC50 [13]: 25.1 nM
Cn1ccc2cc(C#Cc3c(F)cccc3F)ccc21	95.2	77.7	3	–
